Data published in ChEMBL document CHEMBL3600302, “A Ligand-Based Drug Design. Discovery of 4-Trifluoromethyl-7,8-pyranocoumarin as a Selective Inhibitor of Human Cytochrome P450 1A2” (J Med Chem, 2015).

Columns and labels:
Homo sapiens [1] = organism: Homo sapiens; experiment: Selectivity ratio of Ki for human microsomal CYP1A1 to Ki for human microsomal CYP1A2
In short: (§1)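 Microsomal P450 (final 5 nM) in 0.1 M potassium phosphate pH 7.6 with MgCl2 at 37 °C. Substrate final 5 µM: ethoxyresorufin for 1A1/1B1, methoxyresorufin for 1A2. […] Ki was taken as the x-intercept of Dixon plots (1/v0 vs [I]). Mean ± SD of three independent experiments. Selectivity ratios are ratios of these Ki.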

Cytochrome P450 1B1 [2] = biological target: T1, Cytochrome P450 1B1 (Homo sapiens, UniProt Q16678); experiment: Inhibition of human microsomal CYP1B1-dependent ethoxyresorufin-O-deethylase activity by spectrofluorimetric analysis in presence of NADPH regenerating solution
T1 sequence (Q16678 whole entry): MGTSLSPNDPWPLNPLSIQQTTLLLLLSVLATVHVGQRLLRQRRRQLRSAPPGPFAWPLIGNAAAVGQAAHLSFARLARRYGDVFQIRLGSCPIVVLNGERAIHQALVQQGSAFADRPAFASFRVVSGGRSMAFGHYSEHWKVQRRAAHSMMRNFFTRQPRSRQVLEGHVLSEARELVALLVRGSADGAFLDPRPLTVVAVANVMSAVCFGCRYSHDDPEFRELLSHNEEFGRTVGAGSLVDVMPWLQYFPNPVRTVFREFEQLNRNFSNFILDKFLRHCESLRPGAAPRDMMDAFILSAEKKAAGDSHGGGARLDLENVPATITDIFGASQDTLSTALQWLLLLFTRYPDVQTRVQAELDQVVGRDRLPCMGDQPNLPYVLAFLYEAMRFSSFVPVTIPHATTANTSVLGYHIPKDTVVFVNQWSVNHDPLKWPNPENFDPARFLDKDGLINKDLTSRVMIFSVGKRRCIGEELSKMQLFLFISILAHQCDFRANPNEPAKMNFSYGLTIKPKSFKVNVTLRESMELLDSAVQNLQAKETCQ
In short: (§2)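 Microsomal P450 (final 5 nM) in 0.1 M potassium phosphate pH 7.6 with MgCl2 at 37 °C. Substrate final 5 µM: ethoxyresorufin for 1A1/1B1, methoxyresorufin for 1A2. Ki was taken as the x-intercept of Dixon plots (1/v0 vs [I]). Mean ± SD of three independent experiments. Selectivity ratios are ratios of these Ki.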

Cytochrome P450 1A1 [3] = biological target: T2, Cytochrome P450 1A1 (Homo sapiens, UniProt P04798); experiment: Inhibition of human microsomal CYP1A1-dependent ethoxyresorufin-O-deethylase activity by spectrofluorimetric analysis in presence of NADPH regenerating solution; in short: as §1
T2 sequence (P04798 whole entry): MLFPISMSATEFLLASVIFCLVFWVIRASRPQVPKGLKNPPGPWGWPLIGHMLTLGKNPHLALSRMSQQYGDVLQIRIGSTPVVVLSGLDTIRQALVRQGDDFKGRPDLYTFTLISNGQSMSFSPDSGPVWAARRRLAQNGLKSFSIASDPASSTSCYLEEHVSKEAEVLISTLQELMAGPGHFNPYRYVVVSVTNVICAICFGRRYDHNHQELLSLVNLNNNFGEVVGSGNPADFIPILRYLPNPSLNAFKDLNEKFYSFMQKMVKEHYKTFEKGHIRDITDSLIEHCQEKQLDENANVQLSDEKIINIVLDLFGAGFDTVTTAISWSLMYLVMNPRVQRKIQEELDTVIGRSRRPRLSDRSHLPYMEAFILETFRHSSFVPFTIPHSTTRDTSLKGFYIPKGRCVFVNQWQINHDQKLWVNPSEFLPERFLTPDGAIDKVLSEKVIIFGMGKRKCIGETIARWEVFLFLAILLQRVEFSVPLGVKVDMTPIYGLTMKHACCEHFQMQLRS

Cytochrome P450 1A2 [4] = biological target: T3, Cytochrome P450 1A2 (Homo sapiens, UniProt P05177); experiment: (§3) Time-dependent inhibition of human microsomal CYP1A2-dependent methoxyresorufin-O-demethylase activity by spectrofluorimetric analysis in presence of NADPH regenerating solution
T3 sequence (P05177 whole entry): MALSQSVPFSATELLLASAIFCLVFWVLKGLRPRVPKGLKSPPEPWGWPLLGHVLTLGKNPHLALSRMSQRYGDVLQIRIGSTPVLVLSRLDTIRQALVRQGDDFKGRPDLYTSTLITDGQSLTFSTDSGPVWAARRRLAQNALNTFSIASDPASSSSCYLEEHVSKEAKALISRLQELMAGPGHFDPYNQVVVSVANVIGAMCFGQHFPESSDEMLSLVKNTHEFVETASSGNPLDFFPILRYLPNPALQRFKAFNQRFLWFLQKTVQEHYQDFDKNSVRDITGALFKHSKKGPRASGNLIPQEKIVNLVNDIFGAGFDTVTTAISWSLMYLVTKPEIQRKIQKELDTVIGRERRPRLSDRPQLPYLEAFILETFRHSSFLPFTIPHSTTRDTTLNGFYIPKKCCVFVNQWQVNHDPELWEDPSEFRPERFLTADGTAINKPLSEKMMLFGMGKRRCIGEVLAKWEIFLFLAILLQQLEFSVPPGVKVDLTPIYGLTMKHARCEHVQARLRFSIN
In short: (§4)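 1A2 MROD run with NADPH at 0.0125, 0.025, 0.05 and 0.1 µM inhibitor, product monitored continuously over 6 min. Activity at different times came from first derivatives of product curves, expressed as % of control remaining. KI and limiting kinact were derived from the resulting linear plot.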

Homo sapiens [5] = organism: Homo sapiens; experiment: Selectivity ratio of Ki for human microsomal CYP1B1 to Ki for human microsomal CYP1A2; in short: as §1
Cytochrome P450 1A2 [6] = biological target: T3, Cytochrome P450 1A2; experiment: Inhibition of human microsomal CYP1A2-dependent methoxyresorufin-O-demethylase activity by spectrofluorimetric analysis in presence of NADPH regenerating solution; in short: as §2
Cytochrome P450 1A2 [7] = biological target: T3, Cytochrome P450 1A2; experiment: Inhibition of CYP1A2-dependent methoxyresorufin-O-demethylase activity in human HepG2 cells at 10^-5 M preincubated for 24 hrs followed by substrate addition measured at 10, 30, 60 mins by fluorescence assay; type: cell-based; details: hepg2, 1 h, 10 µM
In short: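 HepG2 cells (DMEM, 10% FBS) were plated at 2 × 10^5 per well overnight. They were exposed 24 h to compound (final 10^-4 to 10^-7 M) in DMSO, with βNF 10^-5 M as positive control. Cells were PBS-washed and given medium with 5 × 10^-6 M methoxyresorufin. Resorufin fluorescence (ex 535/em 585 nm) was read at 10, 30 and 60 min. Triplicate, three independent runs, unpaired t test versus DMSO.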

Cytochrome P450 1B1 [8] = biological target: T1, Cytochrome P450 1B1; experiment: Inhibition of human microsomal CYP1B1-dependent ethoxyresorufin-O-deethylase activity at 10 nM measured over 6 mins by spectrofluorimetric analysis in absence of NADPH regenerating solution; details: 0.1 h, 0.01 µM
In short: (§5)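 Microsomal P450 in 0.1 M potassium phosphate pH 7.6 with MgCl2 and 10 nM inhibitor in DMSO, 2 mL final. Preincubated 5 min at 37 °C either with NADPH-regenerating solution, or without it, with NADPH then added at start. Reaction started with ethoxyresorufin (final 5 µM). Resorufin formation followed 6 min at 37 °C.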

CYP1A2 [9] = biological target: T4, CYP1A2 (Homo sapiens, UniProt P05177); experiment: Inhibition of human microsomal CYP1A2-dependent methoxyresorufin-O-demethylase activity at 10 nM preincubated for 5 mins followed by NADPH regenerating solution and substrate addition measured over 6 mins by spectrofluorimetric analysis relative to control; details: human microsomal CYP1A2, probe methoxyresorufin (O-demethylation)
T4 sequence (P05177 whole entry): T3 sequence (P05177 whole entry)

CYP1A2 [10] = biological target: T4, CYP1A2; experiment: as §3; details: human microsomal CYP1A2, probe methoxyresorufin (O-demethylation); in short: as §4
Cytochrome P450 1A1 [11] = biological target: T2, Cytochrome P450 1A1; experiment: Inhibition of human microsomal CYP1A1-dependent ethoxyresorufin-O-deethylase activity at 10 nM preincubated for 5 mins followed by NADPH regenerating solution and substrate addition measured over 6 mins by spectrofluorimetric analysis; details: 0.1 h, 0.01 µM; in short: as §5
Cytochrome P450 1A2 [12] = biological target: T3, Cytochrome P450 1A2; experiment: Inhibition of human microsomal CYP1A2-dependent methoxyresorufin-O-demethylase activity at 10 nM measured over 6 mins by spectrofluorimetric analysis in absence of NADPH regenerating solution; details: 0.1 h, 0.01 µM
Cytochrome P450 1A1 [13] = biological target: T2, Cytochrome P450 1A1; experiment: Inhibition of human microsomal CYP1A1-dependent ethoxyresorufin-O-deethylase activity at 10 nM measured over 6 mins by spectrofluorimetric analysis in absence of NADPH regenerating solution; details: 0.1 h, 0.01 µM; in short: as §5
Cytochrome P450 1B1 [14] = biological target: T1, Cytochrome P450 1B1; experiment: Inhibition of human microsomal CYP1B1-dependent ethoxyresorufin-O-deethylase activity at 10 nM preincubated for 5 mins followed by NADPH regenerating solution and substrate addition measured over 6 mins by spectrofluorimetric analysis; details: 0.1 h, 0.01 µM; in short: as §5

SMILES	Ratio Ki (Homo sapiens [1])	Ki (Cytochrome P450 1B1 [2])	Ki (Cytochrome P450 1A1 [3])	TDI (Cytochrome P450 1A2 [4])	Ratio Ki (Homo sapiens [5])	Ki (Cytochrome P450 1A2 [6])	further results
Cc1cc2c(ccc3c(-c4ccccc4)c(C)c(=O)oc32)o1	3.1	22.6 µM	11.6 µM	Not Active	6.1	3.7 µM	
Cc1cc2c(ccc3c(C)cc(=O)oc32)o1	33	7.46 µM	37.9 µM	Not Active	6.5	1.15 µM	
O=c1cc(-c2ccccc2)oc2c1ccc1ccccc12 [ALPHA-NAPHTHOFLAVONE]			0.045 µM				
O=c1cc(-c2ccccc2)oc2ccc3ccccc3c12 [BETA-NAPHTHOFLAVONE]							inhibition (INH) (Cytochrome P450 1A2 [7]): Not Active
O=c1cc(-c2ccccc2)oc2c3c(ccc12)OCC=C3			0.27 µM				
O=c1cc(-c2ccccc2)oc2c3c(cc(O)c12)OCC=C3		0.0056 µM	0.11 µM				
Cc1cc(=O)oc2c3c(ccc12)OCC=C3	73	12 µM	110 µM	Not Active	7.9	1.51 µM	
Cc1nc2c([nH]1)c(=O)n(C)c(=O)n2Cc1ccco1 [FURAFYLLINE]		> 200 µM	> 200 µM				
Cc1cc2c(ccc3c(-c4ccccc4)cc(=O)oc32)o1	2.4	4.62 µM	12 µM	Not Active	0.9	5.02 µM	
O=c1cc(-c2ccccc2)c2ccc3c(c2o1)OCO3			> 200 µM	Not Active		3.55 µM	
Cc1cc2c(cc(O)c3c(=O)cc(-c4ccccc4)oc32)o1	11	0.1 µM	0.47 µM		2.3	0.044 µM	inhibition (INH) (Cytochrome P450 1B1 [8]): Not Active; inhibition at 0.1 h, 0.01 µM (CYP1A2 [9]): > 90%; kinact (CYP1A2 [10]): 0.00433 s⁻¹; inhibition (INH) (Cytochrome P450 1A1 [11]): Not Active; inhibition (INH) (Cytochrome P450 1A2 [12]): Active; inhibition (INH) (Cytochrome P450 1A1 [13]): Not Active; inhibition (INH) (Cytochrome P450 1B1 [14]): Not Active
Cc1cc(=O)oc2c1ccc1ncccc12	7.1	46.6 µM	101 µM	Not Active	3.3	14.2 µM	
Cc1cc2c(ccc3c(C(F)(F)F)cc(=O)oc32)o1	45	46.8 µM	60.7 µM	Not Active	35	1.35 µM	
O=c1cc(-c2ccccc2)c2ccc3c(c2o1)C=CCO3	20	5.04 µM	25.2 µM	Not Active	3.9	1.29 µM	
O=c1cc(-c2ccccc2)oc2c1ccc1ncccc12	0.5	0.12 µM	0.04 µM		1.8	0.076 µM	
Cc1c(-c2ccccc2)c2ccc3c(c2oc1=O)C=CCO3	11	21.2 µM	18.4 µM	Not Active	12	1.72 µM	
O=c1cc(-c2ccccc2)oc2c3c(ccc12)OCO3	14	0.48 µM	1.23 µM		5.3	0.09 µM	
